Measured values from ChEMBL document CHEMBL1287789, “4-deoxy-4-fluoro-xyloside derivatives as inhibitors of glycosaminoglycan biosynthesis” (Bioorg Med Chem Lett, 2010).
Activity calls are given as the source filed them. The calls are words filed in the database; no cut-off is given here.

Columns and labels:
Bos taurus [1] = species on record: Bos taurus; assay: Inhibition of glycosaminoglycan biosynthesis in BLMVEC assessed as [3H]glucosamine incorporation at 300 uM after 24 hrs by liquid scintillation counting; type: functional
Outline: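 Cells seeded at 2 × 10⁵/well and grown 24 h at 37 °C, then switched to DMEM with 1 mM glucose and 10% dialyzed FBS. Treated 24 h with 300 µM compound (from 30 mM DMSO stock) or DMSO alone, with ³H-glucosamine. Pronase digest overnight at 37 °C; GAGs bound to DEAE-Sepharose, washed at pH 6.0 with 0.1 M NaCl, eluted with 1 M NaCl; eluate radioactivity by scintillation counting.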

[2] = Cytotoxicity against BLMVEC assessed as cell viability at <=300 uM after 24 hrs by celltiter blue assay; parameters: species or system Bos taurus; details: cattle
Outline: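 Bovine lung microvascular endothelial cells seeded at 2.5 × 10⁴ cells/well in duplicate, Ham's F-12 with 10% FBS. Exposed to DMSO (control) or compound at 0.1, 0.3 and 1.0 mM for 24 h at 37 °C; 3% H₂O₂ as control. CellTiter-Blue added for 2 h, stopped with 3% SDS, fluorescence read at ex 560/em 590 nm.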

Bos taurus [3] = species on record: Bos taurus; assay: Inhibition of glycosaminoglycan biosynthesis in BLMVEC assessed as [3H]-labeled-GAG chains by anion exchange chromatography; type: functional; details: dose or concentration not given here
Outline: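 ³H-glucosamine-labelled GAG chains from cells given 300 µM compound or DMSO for 24 h were run on DEAE-HPLC. Elution over 80 min with a 0.2–1 M NaCl linear gradient, monitored by an in-line radiometric detector; heparan sulfate and chondroitin sulfate resolved as separate peaks between 20 and 50 min.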

Compound | inhibition (Bos taurus [1]) | Activity [2] | inhibition (Bos taurus [3]) [%]
O[C@@H]1[C@@H](O)[C@@H](n2cc(COCc3ccc4ccccc4c3)nn2)OC[C@H]1F | Active | Non-toxic | –
O[C@@H]1[C@@H](O)[C@@H](n2cc(COc3ccc(F)cc3)nn2)OC[C@H]1F | Active | Non-toxic | –
O[C@@H]1[C@@H](O)[C@H](n2cc(COc3ccc(F)cc3)nn2)OC[C@H]1F | Active | Non-toxic | –
O=[N+]([O-])c1ccc(OCc2cn([C@H]3OC[C@@H](F)[C@H](O)[C@H]3O)nn2)cc1 | 80% | Non-toxic | 80
O[C@@H]1[C@@H](O)[C@H](n2cc(COCc3ccc4ccccc4c3)nn2)OC[C@H]1F | inactive | Non-toxic | –
O[C@@H]1[C@@H](O)[C@@H](n2cc(-c3ccc4ccccc4c3)nn2)OC[C@H]1F | Active | Non-toxic | –
O=[N+]([O-])c1ccc(OCc2cn([C@@H]3OC[C@@H](F)[C@H](O)[C@H]3O)nn2)cc1 | 80% | Non-toxic | 80
